Assay results taken from ChEMBL document CHEMBL2424587, “Antiproliferative activity of abietane diterpenoids against human tumor cells” (J Nat Prod, 2013).
The source made the active and inactive calls. No cut-off for these calls is given here.

How the values were obtained:
[1] = tested on: HL-60; assay: Induction of apoptosis in human HL60 cells after 24 hrs by flow cytometry in presence of p38 MAPK inhibitor SB203580 (reference value: 15.1 +/- 3.8%); assay type: functional
[2] = tested on: HL-60; assay: Cell cycle arrest in human HL60 cells assessed as accumulation at G1 phase at 3 uM after 24 hrs by […]propidium iodide staining-based flow cytometry (reference value: 43%); assay type: functional
[3] = tested on: HL-60; assay: Induction of apoptosis in human HL60 cells after 24 hrs by flow cytometry in presence of MEK1 inhibitor PD98059; assay type: functional, cell-based
[4] = tested on: HL-60; assay: Induction of apoptosis in human HL60 cells after 24 hrs by flow cytometry in presence of MEK2 inhibitor U0126; assay type: functional, cell-based
[5] = tested on: HL-60; assay: Cell cycle arrest in human HL60 cells assessed as accumulation at G2-M phase at 3 uM after 24 hrs by […]propidium iodide staining-based flow cytometry (reference value: 4%); assay type: functional
[6] = tested on: HL-60; assay: Induction of apoptosis in human HL60 cells using DEVD-pNA as substrate assessed as caspase-3/7 activation at 3 uM after 24 hrs relative to control; assay type: functional
In short: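 HL-60 cells treated with 3 μM diterpene for 24 h. Lysates were assayed for cleavage of chromogenic tetrapeptide substrates DEVD-pNA (caspase-3/7), IETD-pNA (caspase-8) and LEHD-pNA (caspase-9). Activity is expressed as n-fold over untreated control. Mean ± SE of three independent experiments, each in triplicate.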

[7] = tested on: HL-60; assay: Induction of apoptosis in human HL60 cells assessed as dense perinuclear condensation at 3 uM after 24 hrs by transmission electron microscopy; assay type: functional, cell-based
In short: (§1)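 HL-60 cells incubated 24 h with 3 μM compound and examined by transmission electron microscopy for ultrastructural changes.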

[8] = tested on: HL-60; assay: Induction of apoptosis in human HL60 cells assessed as abundant vacuoles at 3 uM after 24 hrs by transmission electron microscopy; assay type: functional, cell-based; in short: as §1
[9] = tested on: PBMC; assay: Cytotoxicity against human PBMC cells up to 3 uM after 24 hrs by MTT assay; assay type: cell-based
In short: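 PBMC from heparinized blood of healthy volunteers, isolated on Ficoll-Paque, cultured in parallel with HL-60 cells for 24 h at the stated concentrations; viability measured by MTT; Student's t-test versus untreated control.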

[10] = tested on: HL-60; assay: Induction of apoptosis in human HL60 cells assessed as fragmented and/or condensed nuclei at 3 uM after 24 hrs by transmission electron microscopy; assay type: functional, cell-based; in short: as §1
[11] = tested on: HL-60; assay: Induction of apoptosis in human HL60 cells after 24 hrs by flow cytometry in presence of JNK/SAPK inhibitor SP600125; assay type: functional, cell-based
[12] = tested on: HL-60; assay: Induction of apoptosis in human HL60 cells assessed as procaspase-7 cleavage at 3 uM after 24 hrs by immunoblotting analysis; assay type: functional, cell-based
In short: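 HL-60 cells treated 24 h with 3 μM; immunoblots of lysates probed with antibodies that recognize both pro-caspases and cleaved caspases, and for PARP.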

[13] = tested on: HL-60; assay: Cytotoxicity against human HL60 cells overexpressing Bcl-XL protein after 72 hrs by MTT assay; assay type: functional, cell-based; settings: HL-60, 72 h
[14] = tested on: HL-60; assay: Induction of ROS-mediated cell death in human HL60 cells at 3 uM after 15 mins to 4 hrs by flow cytometry in presence of NAC; assay type: functional, cell-based
[15] = tested on: HL-60; assay: Induction of apoptosis in human HL60 cells assessed as accumulation at sub-G1 phase at 3 uM after 24 hrs by AnnexinV-FITC/propidium iodide staining-based flow cytometry (reference value: 4%)
[16] = tested on: HL-60; assay: Induction of apoptosis in human HL60 cells assessed as decrease in Bcl-2 level by Western blotting analysis; assay type: functional, cell-based
In short: (§2)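 HL-60 cells incubated with the diterpene; whole-cell lysates probed by Western blot for Bcl-2 family proteins, with β-actin as loading control.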

[17] = tested on: HL-60; assay: Induction of apoptosis in human HL60 cells assessed as decrease in Bax level by Western blotting analysis; assay type: functional, cell-based; in short: as §2
[18] = tested on: HL-60; assay: Induction of intracellular ROS generation in human HL60 cells at 3 uM after 15 mins to 4 hrs by flow cytometry; assay type: functional, cell-based
In short: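 HL-60 cells given 3 μM diterpene for the indicated times, then loaded with H2-DCF-DA. Fluorescence of oxidized H2DCF was measured by flow cytometry. Three independent experiments.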

Row | Compound | Activity [1] | Activity [2] [%] | Activity [3] | Activity [4] | Activity [5] [%] | fold change (FC) [6] | Activity [7] | Activity [8] | Activity [9] | Activity [10] | Activity [11] | Activity [12] | IC50 [13] [nM] | Activity [14] | Activity [15] [%] | Activity [16] | Activity [17] | Activity [18]
1 | CC(=O)O[C@H]1C2=C(C(=O)C(OC(=O)c3ccccc3)=C(C(C)C)C2=O)[C@@]2(C)CCCC(C)(C)[C@@H]2[C@@H]1OC(=O)c1ccccc1 | Active | 30 | Active | Active | 16 | 2 | Active | Active | Non-toxic | Active | Active | Active | 1100 | inactive |  |  |  | 
2 | CC(=O)O[C@H]1C2=C(C(=O)C(OC(=O)c3ccc(Cl)cc3)=C(C(C)C)C2=O)[C@@]2(C)CCCC(C)(C)[C@@H]2[C@@H]1O | Active |  |  |  |  | 2 |  |  | Non-toxic |  |  |  | 2200 | inactive | 9 | Active | Active | 
3 | COc1ccc(C(=O)OC2=C(C(C)C)C(=O)C3=C(C2=O)[C@@]2(C)CCCC(C)(C)[C@@H]2[C@H](O)[C@H]3OC(C)=O)cc1 |  |  | Active | Active |  | 2 |  |  | Non-toxic |  | Active |  | 2900 |  | 8 |  |  | inactive
